Hits are enriched below; roughly 2% of the tested compounds scored in any of these assays.
UHRF1 binding: human UHRF1 methylated DNA binding inhibitors. Q96T88. UHRF1 binding to methylated oligo, TR-FRET. inhibition, % at 4.4 µM. 0.75% of 370,000 active. AID 687016; in the data active = inhibition above about 21%;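 also: UHRF1 SRA domain binding a hemimethylated CpG hairpin DNA probe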
ARFGAP1 inh: rat ARFGAP1 inhibition; Arfgap1-stimulated ARF1 GTP hydrolysis, GDP FP detection; 0.26% of 360,000 active; inhibition, % at 16.5 µM;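 active = inhibition above a per-plate limit, mean inhibition of low control wells plus 3 SD, cut at about 25% in these data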
Target sequence (Q62848 1-136 limits assumed): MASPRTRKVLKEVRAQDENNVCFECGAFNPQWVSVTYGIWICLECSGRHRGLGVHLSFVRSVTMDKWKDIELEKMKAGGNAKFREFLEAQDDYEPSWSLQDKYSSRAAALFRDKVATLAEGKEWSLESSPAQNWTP
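Assay system: Rat Arfgap1 GAP domain (His6, aa 1-136), purified enzyme | Buffer or medium: HEPES 25 mM pH 7.5, NaCl 150 mM, MgCl2, DTT | Schedule: GTP hydrolysis reaction 2 h at 25 °C | Signal: FP of antibody-bound GDP Alexa 633 tracer, ex 620/em 688 nm | Measure: Percent inhibition of Arfgap1-stimulated GTP hydrolysis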
LEDGF integ inh: blocks HIV-1 LEDGF/p75-dependent DNA integration | TR-FRET IN-LEDGF/p75 DNA integration, Eu/Cy5 | inhibition, % at 3.7 µM | 0.64% of 370,000 active | AID 743269;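 active = inhibition above the screen-wide mean plus 3 SD, cut at about 13% in these data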;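 also: signal is the Cy5 over europium emission ratio at 671 and 618 nm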
ASAP1 GAP inh: inhibitors of human ASAP1 ArfGAP activity | Q9ULH1 | ASAP1-stimulated ARF1 GTP hydrolysis, GDP FP detection | inhibition, % at 16.5 µM | 0.19% of 360,000 active; in the data active = inhibition above about 25%
TDP2 inh: TDP2 (human) inhibition, absorbance primary screen | O95551 | recombinant TDP2, T5PNP hydrolysis, p-nitrophenol absorbance 415 nm | inhibition, % at 12.8 µM | 0.34% of 370,000 active;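 active = inhibition above the mean of all tested compounds plus 3 SD, set per campaign, cut at about 25% in these data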
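System – recombinant human TDP2 · Quantity – TDP2 enzyme at 120 nM final · Doses – single concentration, 12.8 µM nominal, with 1% DMSO · Incubation – 2 h at 37 °C · Measured by – epi absorbance of p-nitrophenol freed from T5PNP by hydrolysis · Read-out – % inhibition relative to enzyme-containing and enzyme-free wells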
MBD2 inh: blocks human MBD2 binding to methylated DNA; 0.31% of 370,000 active; inhibition, % at 4.4 µM; Q9UBB5; AID 686964; TR-FRET, MBD2 binding to methylated oligonucleotide; in the data active = inhibition above about 13%
Target sequence (Q9UBB5 whole entry, looked up): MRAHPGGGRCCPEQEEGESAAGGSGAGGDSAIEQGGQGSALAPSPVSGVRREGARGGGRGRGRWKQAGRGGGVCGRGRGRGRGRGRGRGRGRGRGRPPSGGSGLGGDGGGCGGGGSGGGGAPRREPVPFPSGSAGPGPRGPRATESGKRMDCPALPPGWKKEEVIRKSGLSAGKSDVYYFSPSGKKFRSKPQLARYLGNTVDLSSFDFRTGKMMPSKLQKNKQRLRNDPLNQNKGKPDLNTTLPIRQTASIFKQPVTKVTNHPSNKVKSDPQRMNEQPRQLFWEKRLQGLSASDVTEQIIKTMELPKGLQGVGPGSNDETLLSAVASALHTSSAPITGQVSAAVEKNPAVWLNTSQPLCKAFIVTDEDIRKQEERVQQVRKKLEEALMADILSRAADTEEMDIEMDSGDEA
ARFGAP1 confirm: confirmation of rat ARFGAP1 inhibitors | shares compounds with ARFGAP1 inh | ARFGAP1-stimulated ARF1 GTP hydrolysis, GDP tracer FP | inhibition, % at 16.5 µM | 30% of 890 active;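 active = average inhibition over triplicates above the hit cutoff set in the earlier primary screen, cut at about 25% in these data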
Large screens that a line does not name were inactive (follow-up assays come after a bar, where shown).

COc1cccc(/C=N/NC(=O)c2ccc(-c3ccccc3)cc2)c1O	ARFGAP1 inh 37 | ARFGAP1 confirm 30
CC(NC(=O)CC1CCCCC1)c1ccccc1 (centres undefined)	none
CCCCOCCCNC(=O)C[C@@H]1C(=O)N2CCCC3=C2[C@@]1(C(=O)OCC)CCC3	none (no result: ARFGAP1 inh, ASAP1 GAP inh)
CC1CC(C)CN(C(=O)COC(=O)c2cc3ccccc3cc2O)C1 (centres undefined)	ARFGAP1 inh 37 | ARFGAP1 confirm 32
Cc1ccsc1C(=O)OCC(=O)N1CCOCC1	ARFGAP1 inh 35 | ARFGAP1 confirm inactive
O=C(CNC(=O)c1ccc(Br)o1)Nc1cccc(-c2cnc3ccccc3n2)c1	ARFGAP1 inh 25 | ARFGAP1 confirm inactive
CC(=O)N1N=C(c2ccco2)CC1c1cccs1 (centres undefined)	none
COC(=O)[C@]12C[C@H](CC(=O)NCCCCc3ccccc3)C(=O)N(Cc3ccco3)C1=C[C@H](C(C)C)O[C@@H]2C1CC1	none (no result: ARFGAP1 inh, ASAP1 GAP inh)
O=C(COC(=O)CNC(=O)c1ccc(Cl)cc1Cl)NC1CCCCC1	ARFGAP1 inh 27 | ARFGAP1 confirm inactive
O=C1OC(c2ccccc2)Cc2cc(C(=O)N3CCN(c4ccc(F)cc4)CC3)ccc21 (centres undefined)	none
C=CCOc1ccc(/C=C/C(=O)Nc2ccc(C(=O)NC)cc2)cc1	ARFGAP1 inh 29 | ARFGAP1 confirm 37
COC(=O)[C@]12C[C@H](CC(=O)N3CCOCC3)C(=O)N(Cc3cccc4ccccc34)C1=C[C@H](C(C)(C)C)O[C@@H]2C	none (no result: ARFGAP1 inh, ASAP1 GAP inh)
CC(C)CCC(CCNCc1ccccn1)c1ccc(Cl)cc1 (centres undefined)	ARFGAP1 inh 31, LEDGF integ inh 15 | ARFGAP1 confirm inactive
Cc1cc(=O)n(-c2ccc(C(=O)O)cc2)[nH]1	ARFGAP1 inh 28 | ARFGAP1 confirm inactive
CCCCCCCCCCCC(=O)NC(Cc1ccc(OC)c([N+](=O)[O-])c1)C(=O)O (centres undefined)	none
O=C(OCC(=O)N1CCc2ccccc21)c1ccccc1F	none
CCCCCCN1CCS(=O)(=O)N(Cc2ccc(Cl)cc2)C(C(=O)OC)C1 (centres undefined)	none (no result: ARFGAP1 inh, ASAP1 GAP inh)
Cc1cccc(Nc2nc(-c3ccc4c(c3)OCCO4)cs2)c1	ARFGAP1 inh 26 | ARFGAP1 confirm inactive
COc1ccc(CNC(=O)[C@@H]2CC=C[C@@H]3CCN(C4CCCCC4)C(=O)[C@@H]32)cc1	none
O=Nc1c(-c2cccc([N+](=O)[O-])c2)nc2ncccn12	ARFGAP1 inh 26 | ARFGAP1 confirm inactive
COc1nnc(-c2ccc(N3CCOCC3)c(NC(=O)c3ccccc3)c2)c2ccccc12	ARFGAP1 inh 41 | ARFGAP1 confirm inactive
O=C(CN(CCc1ccccc1)C(=O)c1csnn1)NCc1ccc(F)cc1	ARFGAP1 inh 27 | ARFGAP1 confirm inactive
O=C(NCc1cccnc1)c1ccc(COc2ccc(Cl)cc2)cc1	ARFGAP1 inh 28 | ARFGAP1 confirm inactive
O=C1OC(c2cc(Br)c(O)c(Br)c2)c2ccccc21 (centres undefined)	none
COc1ccc(Cc2nc3ccccc3n2CC(=O)N/N=C/c2ccc(O)cc2)cc1OC	none
OC[C@@H]1CN(Cc2ccc(F)cc2)C[C@H](n2cnc3c(Nc4ccccc4)ncnc32)O1	ARFGAP1 inh 38 | ARFGAP1 confirm inactive
O=c1[nH]n(-c2ccccc2)c(=O)cc1Cl	none
CCOC(=O)[C@@]12CCCC=C1N(CCc1ccc(Cl)cc1)C(=O)[C@H]2CC(=O)N1CCSCC1	none (no result: ARFGAP1 inh, ASAP1 GAP inh)
CCN(C(=O)[C@@H](C)[C@@H](O)c1ccc2ccccc2c1)c1ccccc1	none (no result: ARFGAP1 inh, ASAP1 GAP inh)
Cc1occc1-c1nnc(SCC(=O)N2CCN(c3ncccn3)CC2)n1-c1ccccc1	none (no result: ARFGAP1 inh, ASAP1 GAP inh)
Cc1sc2ncnc(N3CCC(C(=O)NCC(=O)Nc4ccc(F)c(F)c4)CC3)c2c1C	ARFGAP1 inh 25 | ARFGAP1 confirm inactive
Cc1cccc(C)c1-n1nnnc1C1(C)CCC(=O)N1CCCn1ccnc1 (centres undefined)	none
O=C(c1ccc(F)cc1Cl)N(Cc1ccccn1)CC1CCCO1 (centres undefined)	none (no result: ARFGAP1 inh, ASAP1 GAP inh)
C[C@@H]1CCCCO[C@H](CN(C)S(=O)(=O)c2cccs2)[C@H](C)CN([C@@H](C)CO)C(=O)c2cc(NC(=O)NC3CCCCC3)ccc2O1	ARFGAP1 inh 25 | ARFGAP1 confirm inactive
COc1ccc(-c2cc3ccccc3oc2=O)cc1NC(=O)c1cccnc1	ARFGAP1 inh 34 | ARFGAP1 confirm 34
Nc1c(Cl)cc(Cl)cc1C(=O)OCC(=O)N1CCCC1	none
CCCC(=O)N1CCCC1(C)C(=O)Nc1ccc(-n2cccc2)cc1 (centres undefined)	ARFGAP1 inh 25 | ARFGAP1 confirm inactive
COc1ccc(NC(=O)Nc2ccc(F)cc2)cn1	ARFGAP1 inh 25 | ARFGAP1 confirm inactive
CC(=O)N1CCc2c(sc(NC(=O)c3ccc(S(=O)(=O)N(C)CC4CCCO4)cc3)c2C(N)=O)C1 (centres undefined)	ARFGAP1 inh 29 | ARFGAP1 confirm inactive
CC(=O)OCC(=O)Nc1cc(S(=O)(=O)N2CCCCCC2)ccc1Cl	ARFGAP1 inh 25 | ARFGAP1 confirm inactive
O=C(N/N=C/c1cccc([N+](=O)[O-])c1)c1ccc(COc2ccccc2-c2ccccc2)cc1	ARFGAP1 inh 35 | ARFGAP1 confirm inactive
Cc1cc(C)n2nc(SCC(=O)N/N=C/c3ccccc3F)nc2n1	ARFGAP1 inh 27 | ARFGAP1 confirm inactive
CN(C)c1cccc(-c2cnc(N3CCC(C(N)=O)CC3)s2)c1	none (no result: ARFGAP1 inh, ASAP1 GAP inh)
COC(=O)N/N=C/c1ccc(OS(=O)(=O)c2ccc(C)cc2)c(OC)c1	ARFGAP1 inh 37 | ARFGAP1 confirm inactive
O=C(Cn1c2ccc(F)cc2c2nc3n(c(=O)c21)CCS3)Nc1ccccc1C(F)(F)F	ARFGAP1 inh 30 | ARFGAP1 confirm 42
O=C(O)c1ccc(-n2[nH]c3c(c2=O)CCCC3)cc1	none
Cc1ccccc1S(=O)(=O)N1CCC(c2nc3ccccc3o2)CC1	none (no result: ARFGAP1 inh, ASAP1 GAP inh)
O=C(c1cccc(F)c1F)N(Cc1ccccn1)CC1CCCO1 (centres undefined)	none (no result: ARFGAP1 inh, ASAP1 GAP inh)
COC(=O)C12CCCN1C1C(=O)N(Cc3ccc(C(N)=O)cc3)CC1C2 (centres undefined)	none (no result: ARFGAP1 inh, ASAP1 GAP inh)
Cc1c(Cl)cnc(NC(=O)COC(=O)/C=C/c2ccco2)c1Cl	none
COc1ccc(OC)c(-n2nnnc2SCC(=O)Nc2ccc3c(c2)OCCO3)c1	ARFGAP1 inh 49 | ARFGAP1 confirm 45
O=c1c2ccccc2n(Cc2ccco2)n1[C@@H](Cc1ccccc1)Cn1cc(C2CCCC2)nn1	none (no result: ARFGAP1 inh, ASAP1 GAP inh)
Cc1c(-c2ccc(F)cc2)nc(N)c(C#N)c1-c1cccnc1	none
CS(=O)(=O)c1ccc(C(=O)Nc2cccc(-c3nc4ccccc4[nH]3)c2)cc1	none
CCCOc1ccc(-c2cc(C(=O)NCC3CCCO3)c3ccccc3n2)cc1 (centres undefined)	ARFGAP1 inh 27 | ARFGAP1 confirm inactive
Cc1ccccc1NC(=O)NC1(C(=O)N2CCOCC2)CCCCC1	none
CCOC(=O)c1ccc(Nc2cc(C)nc(-c3ccccc3)n2)cc1	ARFGAP1 inh 27 | ARFGAP1 confirm inactive
